Assay results published in article PMC3725831 (European journal of inorganic chemistry, 2011).
Like-named read-outs stand apart in the source and are kept apart here.

Columns and labels:
[1] = system: cancer and normal colon cells; conditions: both cell lines (cancer and normal colon cells); cited from earlier work
[2] = system: Caco-2 (human epithelial colorectal adenocarcinoma); test: MTS cytotoxicity assay, Caco-2 cells; type: cell-based
[3] = system: HT-29 (human colon adenocarcinoma); test: MTS cytotoxicity assay, HT-29 cells; type: cell-based
In short: (§1)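 Cells grown in McCoy's 5a with 10% FBS, 1% NEAA and 2% HEPES at 37 °C, 5% CO2, then seeded at 2000–5,000/well 24 h before dosing. Test compound in DMSO (<0.5% final) was given as six-point 4-fold serial dilutions for 24, 48 or 72 h. Read-out was MTS plus phenazine methosulphate for 3 h, OD490 versus DMSO controls. IC50 from curves; mean ± SE, three replications.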

[4] = system: CCD-18Co (human colon fibroblasts); test: MTS cytotoxicity assay, non-cancerous CCD-18Co cells; type: cell-based
In short: as §1, with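 “Colon fibroblasts” for “Cells”, “EMEM” for “McCoy's 5a”, “1% L-glutamine” for “2% HEPES”, “CO2; used at PDL 26–35. Seeded” for “CO2, then seeded”, “MTS/phenazine” for “MTS plus phenazine”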

[5] = system: HCT-116 (human colon carcinoma); test: MTS cytotoxicity assay, HCT-116 cells; type: cell-based
In short: as §1

[6] = system: cisplatin-resistant ovarian and testicular cancer cell lines; conditions: ref 9c; cited from earlier work

Which “inhibition of cell proliferation” value [1] does the source give for `N.N.[Cl][Pt][Cl]` [Cisplatin] here?
The value was “about 70%”.

Which IC50 ([2]; Caco-2, 24 h, read-out: IC50 Caco-2 24 hours) does the source give for `COc1cc([C@@H]2c3cc4c(cc3[C@@H](O[C@@H]3O[C@@H]5CO[C@@H](C)O[C@H]5[C@H](O)[C@H]3O)[C@H]3COC(=O)[C@H]23)OCO4)cc(OC)c1O` [Etoposide] here?
The IC50 was 47.6 ± 0.8 µM.

And the IC50 ([2]; Caco-2, 48 h, read-out: IC50 Caco-2 48 hours)?
The IC50 was 46.2 ± 1.9 µM.

And the IC50 ([2]; Caco-2, 72 h, read-out: IC50 Caco-2 72 hours)?
The IC50 was 40.9 ± 1.5 µM.

What about the IC50 ([3]; HT-29, 24 h, read-out: IC50 HT-29 24 hours) of the same molecule?
The IC50 was 19.2 ± 0.8 µM.

What about the IC50 ([3]; HT-29, 48 h, read-out: IC50 HT-29 48 hours) of the same molecule?
Its IC50 is 17.3 ± 1.9 µM.

And the IC50 ([3]; HT-29, 72 h, read-out: IC50 HT-29 72 hours)?
Its IC50 is 15.8 ± 2.4 µM.

And the IC50 ([4]; 24 h, read-out: IC50 CCD-18Co 24 hours)?
The IC50 was 82.5 ± 3.1 µM.

What about the IC50 ([4]; 48 h, read-out: IC50 CCD-18Co 48 hours) of the same molecule?
The IC50 was 79.2 ± 1.2 µM.

And the IC50 ([4]; 72 h, read-out: IC50 CCD-18Co 72 hours)?
The IC50 was 73.2 ± 1.9 µM.

And the IC50 ([5]; HCT-116, 24 h, read-out: IC50 HCT-116 24 hours)?
Its IC50 is 40.8 ± 0.5 µM.

What about the IC50 ([5]; HCT-116, 48 h, read-out: IC50 HCT-116 48 hours) of the same molecule?
The IC50 was 36.2 ± 2 µM.

What about the IC50 ([5]; HCT-116, 72 h, read-out: IC50 HCT-116 72 hours) of the same molecule?
Its IC50 is 38.4 ± 1.2 µM.

For `Cc1ccnc2c1ccc1c(C)ccnc12.Cc1ccnc2c1ccc1c(C)ccnc12.O=S(=O)([O-])[O-].[O]=[V+2]` [metvan, bis(4,7-dimethyl-1,10-phenanthroline)sulfatooxovanadium(IV)], which “effectiveness against cisplatin-resistant cancer cell lines” value [6] is on record?
Its value is “highly effective”.
